Assay results of several laboratories.
Compare with care: the assays were run in different laboratories.
SIGMAR1: Sigma non-opioid intracellular receptor 1 (SIGMAR1, Cavia porcellus, UniProt Q60492)
TMEM97: Sigma intracellular receptor 2 (TMEM97, Homo sapiens, UniProt Q5BJF2)
CASP7: Caspase-7 (CASP7, Homo sapiens, UniProt P55210)
ADRA1D: Alpha-1D adrenergic receptor (ADRA1D, Homo sapiens, UniProt P25100)
Prostate-specific antigen: Prostate-specific antigen (Homo sapiens, UniProt P07288)

O=C(NCCN1CCCCC1)c1cc(Br)ccc1OCCCF  Ki (SIGMAR1; ligand displacement, radioligand; cell membranes): 52.9 nM
CC(C)(C)Oc1cc(CCC(C)(C)N2Cc3ccc(S(C)(=O)=O)cc3C2)ccc1O  Ki (TMEM97; ligand displacement, radioligand; cell membranes): 8.5 nM
C[C@@H]1O[C@H](CNS(=O)(=O)c2ccc(CCN=[N+]=[N-])s2)[C@@H](O)[C@H](O)[C@@H]1O  Ki (Fucose-binding lectin PA-IIL (lecB, Pseudomonas aeruginosa, UniProt Q9HYN5); ligand displacement, FP): 1520 nM
O=C(c1ccc(CNCCCN2CCN(c3ccc(F)cc3)CC2)cc1)c1ccc([N+](=O)[O-])cc1  Ki (TMEM97; ligand displacement, radioligand; cell membranes): 34 nM
O=c1c(O)c(-c2ccc(O)cc2)oc2cc(O)cc(O)c12  Ki (CASP7; enzyme activity, inhibitor, fluorescence): > 300000 nM
C#CCNCCCN1CCN(CCCNC(=O)c2ccc(C(=O)c3ccc([N+](=O)[O-])cc3)cc2)CC1  Ki (TMEM97; ligand displacement, radioligand; cell membranes): 60.1 nM
O=C1c2ccccc2CCN1CCCCN1CCN(c2cccc(Cl)c2Cl)CC1  Ki (ADRA1D; ligand displacement, radioligand): 78.4 nM
CN(Cc1ccc(NC(=O)C2=Cc3cc(-c4ccc(OCCCF)cc4)ccc3CCC2)cc1)C1CCOCC1  Ki (SIGMAR1; ligand displacement, radioligand): 1000 nM
O=C(NCCN1CCCCC1)c1ccc(O)c(Br)c1  Ki (SIGMAR1; ligand displacement, radioligand; cell membranes): > 10000 nM
CCCn1nc(C(=O)N2CCCCC2)c2c1CCC(Nc1ccc(Oc3ccccc3)cc1)C2 (stereo not shown)  Ki (TMEM97; ligand displacement, radioligand): 310 nM
CCCC[C@H](NC(=O)[C@H](CCC(N)=O)NC(=O)[C@H](CO)NC(=O)[C@H](Cc1ccccc1)NC(=O)CCCCCN)C(=O)N[C@@H](CCCBr)B1O[C@@H]2C[C@@H]3C[C@@H](C3(C)C)[C@]2(C)O1  Ki (Prostate-specific antigen; enzyme activity, inhibitor, fluorescence; pH 7.8): 73.3 nM
CCCCN1CCC(COC(=O)c2ccc(N)c(OCF)c2)CC1  Ki (ADRA1D; cell-free assay, radioligand): > 10000 nM
O=C(NCCN1CCCCC1)c1ccc(OCCF)c(Br)c1  Ki (SIGMAR1; ligand displacement, radioligand; cell membranes): 36.1 nM
COc1ccc(CO[C@H]2CCCN(Cc3cccc(C)c3)C2)cc1F  Ki (TMEM97; ligand displacement, radioligand; cell membranes): 40 nM
O=C(CCCCC1SC[C@@H]2NC(=O)N[C@H]12)NCCCN(CCCN1CCN(C2CCCCC2)CC1)CC(=O)Nc1ccc(C(=O)c2ccccc2)cc1 (stereo in doubt)  Ki (TMEM97; ligand displacement, radioligand; cell membranes): 87 nM
Cc1cc(Oc2nccc3ccsc23)ccc1-c1c(C)c(=O)[nH]c(=O)n1C  Ki (Muscarinic acetylcholine receptor M3 (CHRM3, Homo sapiens, UniProt P20309); ligand displacement, radioligand): 4600 nM
CCCC[C@H](NC(=O)[C@H](CCCCN)NC(=O)[C@H](CO)NC(=O)[C@H](CO)NC(=O)OCc1ccccc1)C(=O)N[C@@H](CCCBr)B(O)O  Ki (Prostate-specific antigen; enzyme activity, inhibitor, fluorescence; pH 7.8): 24.2 nM
Nc1ccnc2ccccc12  Ki (Alpha-2B adrenergic receptor (ADRA2B, Homo sapiens, UniProt P18089); ligand displacement, radioligand; cell membranes): 53800 nM
CCOC(=O)[C@@]12C[C@@H]1[C@@H](n1cnc3c(NC)nc(C#Cc4ccc(Cl)s4)cc31)[C@H](O)[C@@H]2O  Ki (SIGMAR1; ligand displacement, radioligand): 1040 nM
CCCC[C@H](NC(=O)[C@H](CCC(N)=O)NC(=O)[C@H](CO)NC(=O)[C@H](Cc1ccccc1)NC(=O)CCCCCN)C(=O)N[C@@H](Cc1ccccc1)B(O)O  Ki (Prostate-specific antigen; enzyme activity, inhibitor, fluorescence; pH 7.8): 61.5 nM
CCCn1nc(C(=O)N2CCCCC2)c2c1CCC(N1CCC(c3ccncc3)CC1)C2 (stereo not shown)  Ki (TMEM97; ligand displacement, radioligand): 16 nM
O=C1c2ccccc2CCN1CCCCN1CCN(c2ccccn2)CC1  Ki (ADRA1D; ligand displacement, radioligand): 467 nM
CCCC[C@H](NC(=O)[C@H](CCC(N)=O)NC(=O)[C@H](CO)NC(=O)[C@H](CO)NC(=O)CCCCCN)C(=O)N[C@@H](CC(C)C)B(O)O  Ki (Prostate-specific antigen; enzyme activity, inhibitor, fluorescence; pH 7.8): 43.1 nM
O=C(CN(CCCCI)CCCN1CCN(C2CCCCC2)CC1)Nc1ccc(C(=O)c2ccccc2)cc1  Ki (TMEM97; ligand displacement, radioligand; cell membranes): 45 nM
CNc1nc(C#Cc2ccc(Cl)s2)nc2c1ncn2[C@H]1[C@H](O)[C@H](O)[C@]2(C(=O)OC)C[C@H]12  Ki (SIGMAR1; ligand displacement, radioligand): 8730 nM
O=c1c(O)c(-c2cc(O)c(O)c(O)c2)oc2cc(O)cc(O)c12  Ki (CASP7; enzyme activity, inhibitor, fluorescence): 65900 nM
CN(Cc1ccc(NC(=O)C2=Cc3cc(-c4ccc(OCCCCCF)cc4)ccc3CCC2)cc1)C1CCOCC1  Ki (SIGMAR1; ligand displacement, radioligand): 320 nM
CCCC[C@H](NC(=O)[C@H](CCC(N)=O)NC(=O)[C@H](CO)NC(=O)C[C@@H](Cc1ccc2ccccc2c1)NC(=O)CCCCCN)C(=O)N[C@@H](Cc1ccccc1)B(O)O  Ki (Prostate-specific antigen; enzyme activity, inhibitor, fluorescence; pH 7.8): 229 nM
COc1ccccc1N1CCN(CCCCN2CCc3ccccc3C2=O)CC1  Ki (ADRA1D; ligand displacement, radioligand): 14.2 nM
CCCC[C@H](NC(=O)[C@H](CCC(N)=O)NC(=O)[C@H](CO)NC(=O)CCCCCN)C(=O)N[C@@H](Cc1ccccc1)B(O)O  Ki (Prostate-specific antigen; enzyme activity, inhibitor, fluorescence; pH 7.8): 22 nM
CCCn1nc(C(=O)N2CCCCC2)c2c1CCC(Nc1ccc(N3CCCCC3)cc1)C2 (stereo not shown)  Ki (TMEM97; ligand displacement, radioligand): 787 nM
